# Reference: ChEMBL document CHEMBL1156038 (J Med Chem, 2009)
# Calls of active or inactive are those of the source. The rule behind the calls is not given here.
# How the values were obtained:
# Rattus norvegicus [1] = organism: Rattus norvegicus; experiment: Inhibition of [3H]adenine binding to adenine 1 receptor in rat brain cortical membrane at 100 uM by liquid scintillation counting; type: cell membranes
# In short: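 Aqueous solutions were autoclaved or heated >90 °C for ≥10 min to destroy bacterial binding sites. […] Filtered on GF/B with ice-cold Tris washes, then scintillation counted. Percent inhibition ± SEM.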
# [2] = Displacement of [3H]adenine from adenine 1 receptor in HEK293 cells by liquid scintillation counting; type: cell-based, Homo sapiens
# HEK293 [3] = experiment: Selectivity ratio of Ki for adenine 1 receptor in HEK293 cells to Ki for adenine 1 receptor in rat brain cortical membrane; type: cell-based
# Rattus norvegicus [4] = organism: Rattus norvegicus; experiment: Inhibition of [3H]adenine binding to adenine 1 receptor in rat brain cortical membrane at 30 uM by liquid scintillation counting; type: cell membranes
# Rattus norvegicus [5] = organism: Rattus norvegicus; experiment: Inhibition of [3H]adenine binding to adenine 1 receptor in rat brain cortical membrane at 250 uM by liquid scintillation counting; type: cell membranes
# HEK293 [6] = experiment: Inhibition of [3H]adenine binding to adenine 1 receptor in HEK293 cells at 100 uM by liquid scintillation counting; type: cell-based; details: Homo sapiens
# HEK293 [7] = experiment: Selectivity ratio of Ki for adenine 1 receptor in rat brain cortical membrane to Ki for adenine 1 receptor in HEK293 cells; type: cell-based
# [8] = Agonist activity at rat adenine 1 receptor expressed in human 1321N1 cells assessed as inhibition of isoproterenol-induced [3H]cAMP formation at 250 uM by scintillation counting relative to adenine; type: functional
# In short: (§1)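 1321N1 astrocytoma cells stably expressing rat Ade1R (retroviral pLXSN, G418 800 μg/mL), grown on 24-well plates. Cells washed and held 2 h at 37 °C in HBSS pH 7.3. Compound added together with 3 nM isoproterenol for 10 min at 37 °C, then stopped with hot EDTA/Triton lysis. cAMP measured by [3H]cAMP competition with calf adrenal binding protein and filtration, read against a 0–40 pmol standard curve. Result given as % of isoproterenol alone; n = 3.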
# 1321-N1 [9] = experiment: Antagonist activity at rat adenine 1 receptor expressed in human 1321N1 cells assessed as change in adenine IC50 for inhibition of isoproterenol-induced [3H]cAMP formation at 10 uM by scintillation counting; type: functional, cell-based
# In short: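 Retrovirally transduced 1321N1 astrocytoma cells stably expressing rat Ade1R, 24-well culture, washed and preincubated in Hepes-buffered HBSS pH 7.3, 2 h, 37 °C. […] Hot EDTA/Triton lysis. cAMP measured by competition with [3H]cAMP for calf adrenal binding protein, filtered, scintillation counting.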
# 1321-N1 [10] = experiment: Inhibition of [3H]adenine uptake at rat adenine 1 receptor expressed in human 1321N1 cells at 100 uM after 1 min by liquid scintillation counting; type: cell-based
# [11] = (§2) Agonist activity at rat adenine 1 receptor expressed in human 1321N1 cells assessed as inhibition of isoproterenol-induced [3H]cAMP formation by scintillation counting; type: functional, cell-based
# 1321-N1 [12] = experiment: as §2; type: functional, cell-based
# [13] = Agonist activity at rat adenine 1 receptor expressed in human 1321N1 cells assessed as inhibition of isoproterenol-induced [3H]cAMP formation at 1 uM by scintillation counting; type: functional
# 1321-N1 [14] = experiment: Inhibition of [3H]adenine uptake at rat adenine 1 receptor expressed in human 1321N1 cells at 1 mM after 1 min by liquid scintillation counting; type: cell-based
# 1321-N1 [15] = experiment: Agonist activity at rat adenine 1 receptor expressed in human 1321N1 cells assessed as inhibition of isoproterenol-induced [3H]cAMP formation at 500 uM by scintillation counting; type: functional, cell-based; in short: as §1
# 1321-N1 [16] = experiment: Agonist activity at rat adenine 1 receptor expressed in human 1321N1 cells assessed as inhibition of isoproterenol-induced [3H]cAMP formation at 250 uM by scintillation counting; type: functional, cell-based; in short: as §1
# [17] = Agonist activity at rat adenine 1 receptor expressed in human 1321N1 cells assessed as inhibition of isoproterenol-induced [3H]cAMP formation at 50 uM by scintillation counting relative to adenine; type: functional; in short: as §1
# 1321-N1 [18] = experiment: Agonist activity at rat adenine 1 receptor expressed in human 1321N1 cells assessed as inhibition of isoproterenol-induced [3H]cAMP formation at 30 uM by scintillation counting; type: functional, cell-based; in short: as §1
# 1321-N1 [19] = experiment: Activity at rat adenine 1 receptor expressed in human 1321N1 cells assessed as complete inhibition of cAMP formation at 250 uM; type: cell-based; in short: as §1
compound,measurement,setting,value
Nc1ncnc2[nH]c(-c3cccc(C(F)(F)F)c3)nc12,inhibition,Rattus norvegicus [1],23%
Nc1ncnc2c1ncn2CCC(=O)O,Ki,[2],18.5 µM
same,Ratio Ki,HEK293 [3],0.9
Nc1ncnc2c1ncn2Cc1ccccc1,inhibition,Rattus norvegicus [1],15%
Nc1ncnc2[nH]c(O)nc12,Ki,[2],110 µM
same,Ratio Ki,HEK293 [3],4.1
Nc1ncnc2[nH]c(C#Cc3ccccc3)nc12,inhibition,Rattus norvegicus [4],19%
CCCCC#Cc1nc(N)c2ncn([C@@H]3O[C@H](CO)[C@@H](O)[C@H]3O)c2n1,inhibition,Rattus norvegicus [1],5%
Nc1ncnc2c1ncn2CCN1CCNCC1,inhibition,Rattus norvegicus [5],28%
same,Ki,[2],> 100 µM
same,inhibition,HEK293 [6],0%
CCn1cnc2c(N)nc(Cl)nc21,inhibition,Rattus norvegicus [1],1%
CCn1cnc2c(OCCc3ccccc3)ncnc21,inhibition,Rattus norvegicus [1],4%
O=c1[nH]cnc2cc[nH]c12,inhibition,Rattus norvegicus [1],0%
CC(C)(C)OC(=O)NCCCNc1ncnc2[nH]cnc12,inhibition,Rattus norvegicus [1],46%
Nc1ncnc2c1ncn2CC(N)C(=O)O (racemic),Ki,[2],6.23 µM
same,Ratio Ki,HEK293 [3],0.58
CC(=O)Nc1ncnc2[nH]cnc12,Ki,[2],0.515 µM
same,Ratio Ki,HEK293 [3],0.18
same,Ratio Ki,HEK293 [7],5.5
same,Efficacy,[8],77%
same,Activity,1321-N1 [9],inactive
same,inhibition,1321-N1 [10],Active
Nc1ncnc2[nH]c(Sc3ccccc3)nc12,inhibition,Rattus norvegicus [4],0%
NNc1ncnc2[nH]cnc12,Ki,[2],17.5 µM
same,Ratio Ki,HEK293 [3],13
CN(C)c1nc2c(N)ncnc2[nH]1,Ki,[2],34.1 µM
same,Ratio Ki,HEK293 [3],14.8
same,inhibition at 250 µM,"[8]; Rattus norvegicus, 1321-N1",137%
same,inhibition,1321-N1 [10],Active
CCn1cnc2c(N)nc(NCCc3ccccc3)nc21,inhibition,Rattus norvegicus [1],3%
Nc1ncnc2[nH]c(-c3ccccc3)nc12,inhibition,Rattus norvegicus [1],16%
CCn1cnc2c(NC3CCCC3)ncnc21,inhibition,Rattus norvegicus [1],5%
Nc1nc(OCCC2CCCCC2)nc2[nH]cnc12,inhibition,Rattus norvegicus [1],-5%
CCCCC(CC)n1cnc2c(N)ncnc21 (stereo not drawn),inhibition,Rattus norvegicus [1],12%
Nc1[nH]cnc2ncnc1-2 [ADENINE],Ki,[2],0.0471 µM
same,IC50,[11],0.00829 µM
same,Activity,1321-N1 [12],Dose-dependent effect
same,inhibition at 1 µM,[13],35%
same,inhibition,1321-N1 [14],Active
Nc1[nH]cnc2nc(NCc3ccccc3)nc1-2,Ki,[2],32.9 µM
same,Ratio Ki,HEK293 [3],4.9
Nc1nc2[nH]cnc(N)c-2n1,Ki,[2],0.0341 µM
same,Ratio Ki,HEK293 [3],0.005
same,Ratio Ki,HEK293 [7],190
same,inhibition,1321-N1 [15],Active
same,inhibition,1321-N1 [10],Active
Nc1ncnc2[nH]c(/C=C/c3ccccc3)nc12,Ki,[2],12.2 µM
same,Ratio Ki,HEK293 [3],0.67
Nc1ncnc2c1ncn2CCN1CCOCC1,Ki,[2],5.49 µM
same,Ratio Ki,HEK293 [3],1.8
same,inhibition,1321-N1 [16],Active
same,inhibition,1321-N1 [10],Active
Nc1nc(Cl)nc2c1ncn2[C@@H]1O[C@H](CO)[C@@H](O)[C@H]1O,inhibition,Rattus norvegicus [1],1%
OCCNc1ncnc2[nH]cnc12,Ki,[2],100 µM
same,inhibition,HEK293 [6],58%
same,Ratio Ki,HEK293 [3],4
CCSc1nc2c(N)ncnc2[nH]1,inhibition,Rattus norvegicus [4],0%
Nc1ncnc2[nH]ccc12,inhibition,Rattus norvegicus [1],21%
Nc1nc(OCCc2ccccc2)nc2[nH]cnc12,inhibition,Rattus norvegicus [1],24%
CCCSc1nc2c(N)ncnc2[nH]1,inhibition,Rattus norvegicus [4],0%
NCCNc1ncnc2[nH]cnc12,inhibition,Rattus norvegicus [1],58%
ONc1ncnc2[nH]cnc12,Ki,[2],9.53 µM
same,Ratio Ki,HEK293 [3],19
same,Efficacy,[17],51%
same,inhibition,1321-N1 [10],Active
Nc1ncnc2c1ncn2CCc1cccnc1,Ki,[2],> 100 µM
same,inhibition,HEK293 [6],41%
same,Ratio Ki,HEK293 [3],1.3
Nc1ncnc2c1N=CC2,inhibition,Rattus norvegicus [1],39%
CSc1nc2c(N)ncnc2[nH]1,inhibition,Rattus norvegicus [4],10%
Nc1ncnc2ncn(Cc3ccccc3)c12,inhibition,Rattus norvegicus [1],11%
CCn1cnc2c(N)nc(OCCc3ccccc3)nc21,inhibition,Rattus norvegicus [1],7%
CCn1cnc2c(NCCc3ccccc3)ncnc21,inhibition,Rattus norvegicus [1],3%
Nc1ccnc2[nH]cnc12,Ki,[2],7.89 µM
same,Ratio Ki,HEK293 [3],0.7
CCCCOc1nc(N)c2ncn(CC)c2n1,inhibition,Rattus norvegicus [1],4%
Nc1ncnc2c1ncn2CCc1ccncc1,inhibition,Rattus norvegicus [5],46%
same,Ki,[2],> 100 µM
same,inhibition,HEK293 [6],44%
CC(C)(C)OC(=O)NCCNc1ncnc2[nH]cnc12,inhibition,Rattus norvegicus [1],21%
Nc1ncnc2[nH]c(N3CCCCC3)nc12,Ki,[2],31.7 µM
same,Ratio Ki,HEK293 [3],8.1
same,inhibition,1321-N1 [18],Active
same,inhibition,1321-N1 [19],Active
same,inhibition,1321-N1 [10],Active
Nc1[nH]ccc2ncnc1-2,Ki,[2],6.68 µM
same,Ratio Ki,HEK293 [3],1
Nc1ncnc2c1ncn2CCc1ccccn1,Ki,[2],100 µM
same,inhibition,HEK293 [6],58%
same,Ratio Ki,HEK293 [3],> 22
Nc1ncnc2c1ncn2CCc1ccccc1,Ki,[2],100 µM
same,inhibition,HEK293 [6],57%
same,Ratio Ki,HEK293 [3],2
CCOc1ncnc2c1ncn2C1CCCCC1,inhibition,Rattus norvegicus [1],-1%
NCCCNc1ncnc2[nH]cnc12,inhibition,Rattus norvegicus [1],49%
Nc1nc(C#Cc2ccccc2)nc2c1ncn2[C@@H]1O[C@H](CO)[C@@H](O)[C@H]1O,inhibition,Rattus norvegicus [1],0%
Nc1ncnc2c1ncn2C1CCCCC1,inhibition,Rattus norvegicus [1],-6%
Nc1nc(Cl)nc2c1ncn2[C@H]1C[C@H](O)[C@@H](CO)O1,inhibition,Rattus norvegicus [1],9%
CCNc1ncnc2[nH]cnc12,Ki,[2],100 µM
same,inhibition,HEK293 [6],59%
same,Ratio Ki,HEK293 [3],6
Nc1ncnc2[nH]c(N3CCCC3)nc12,Ki,[2],> 100 µM
same,inhibition,HEK293 [6],18%
same,Ratio Ki,HEK293 [3],> 2.4
Nc1ncnc2c1ncn2[C@H]1C[C@H](O)[C@@H](CO)O1 [DEOXYADENOSINE],Ki,[2],> 100 µM
same,inhibition,HEK293 [6],29%
same,Ratio Ki,HEK293 [3],> 9
Nc1ncnc2[nH]c(N3CCNCC3)nc12,Ki,[2],27.4 µM
same,Ratio Ki,HEK293 [3],8.4
same,Efficacy,[8],52%
same,Activity,1321-N1 [9],inactive
same,inhibition,1321-N1 [10],Active
